According to ChEMBL document CHEMBL3425405, “Discovery of Small Molecules for Up-Regulating the Translation of Antiamyloidogenic Secretase, a Disintegrin and Metalloproteinase 10 (ADAM10), by Binding to the G-Quadruplex-Forming Sequence in the 5' Untranslated Region (UTR) of Its mRNA” (J Med Chem, 2015):
Calls of active or inactive are those of the source. The rule behind the calls is not given here.

Tests used:
[1] = system: HeLa; test: Binding affinity to ADAM10 A10-RNA QGRS (unknown origin) transfected in human HeLa cells assessed as increase in ADAM10 translation efficiency at 2 uM after 24 hrs by Renilla/firefly dual luciferase reporter assay; assay type: cell-based
Procedure, shortened: (§1)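 HeLa cells transfected with 0.8 μg A10-Wt, A10-Mut or A10-Del plasmid (G-quadruplex motif upstream of Renilla in psiCHECK-2). Screening: 24 h at a single 2 μM concentration. Follow-up: plasmid for 12 h, then 0, 0.5, 1 or 2.5 μM for 24 h. Renilla normalized to firefly, relative to untreated control; mean ± SD of three independent measurements.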

[2] = system: HEK293; test: Reduction in Abeta40 protein production in APP expressing HEK cells at 0.5 to 1.5 uM after 48 hrs by ELISA method; assay type: functional, cell-based; details: Homo sapiens
Procedure, shortened: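 HEK-APP cells treated 48 h with increasing compound concentrations (0.75, 1, 1.5 μM). Secreted Aβ40 in equal amounts of conditioned medium quantified by sandwich ELISA. Values expressed relative to blank control; mean ± SD of three independent experiments.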

[3] = Binding affinity to ADAM10 A10-RNA QGRS (unknown origin) assessed as increase in RNA-ligand complexes at 0.5 to 10 fold excess compound level by native gel electrophoresis method
Procedure, shortened: (§2)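 A10-RNA-Wt labeled with Cy3/Cy5 folded in 100 mM KCl, 10 mM Tris-HCl, 0.1 mM EDTA (pH 7.5): 95 °C for 5 min, then cooled to room temperature over 90 min. RNA (2 μM) incubated 5 min at room temperature in the dark with 0, 0.5, 1, 5 or 10-fold excess compound. Run on native 16% polyacrylamide gel at 4 °C.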

[4] = system: HeLa; test: Binding affinity to ADAM10 5'-UTR RNA QGRS (unknown origin) transfected in human HeLa cells assessed as increase in ADAM10 translation efficiency at 0.5 uM after 24 hrs by Renilla/firefly dual luciferase reporter assay; assay type: cell-based
Procedure, shortened: (§3)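 HeLa cells transfected with 0.8 μg 5′UTR-Wt or 5′UTR-Mut dual-luciferase plasmid. After 12 h, incubated 24 h with 0, 0.5, 1 or 2.5 μM compound. Renilla luciferase normalized to firefly and expressed relative to the ligand-free control; mean ± SD of three independent experiments, each in triplicate.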

[5] = system: HEK293; test: Effect on APP protein expression in APP expressing HEK cells at 0.5 to 1.5 uM after 48 hrs by Western blotting method; assay type: functional, cell-based; details: Homo sapiens
Procedure, shortened: (§4)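 HEK-APP cells (DMEM, 10% FBS, 2 mM glutamine, 0.2 mg/mL G418) treated with 0, 0.5, 0.75, 1 or 1.5 μM compound for 48 h. Lysates in Tris/NaCl/EDTA/1% Triton buffer immunoblotted for ADAM10, APP and β-actin; conditioned medium blotted for sAPPα. Signal by densitometry, normalized to β-actin, relative to blank control; mean ± SD, three independent experiments.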

[6] = system: HeLa; test: Binding affinity to ADAM10 5'-UTR RNA QGRS (unknown origin) transfected in human HeLa cells assessed as increase in ADAM10 translation efficiency at 1 uM after 24 hrs by Renilla/firefly dual luciferase reporter assay; assay type: cell-based; procedure, shortened: as §3
[7] = Drug accumulation in cytoplasm of APP expressing HEK cells at 2 uM after 2 hrs by confocal microscopy; assay type: ADME, cell-based; details: human, hek293, 2 h
[8] = Toxicity against APP expressing HEK cells assessed as reduction in cell viability after 48 hrs by MTT assay; assay type: cell-based, HEK293; details: human
[9] = Binding affinity to ADAM10 A10-mutant RNA QGRS (unknown origin) by surface plasmon resonance method
[10] = Binding affinity to ADAM10 A10-RNA QGRS (unknown origin) assessed as reduction in RNA G-quadruplex bands at 0.5 to 10 fold excess compound level by native gel electrophoresis method; procedure, shortened: as §2
[11] = system: HEK-APP; test: Binding affinity to ADAM10 A10-RNA QGRS (unknown origin) transfected in HEK-APP cells assessed as increase in sAPPalpha level at 1.5 uM after 48 hrs by Western blotting method; assay type: cell-based; procedure, shortened: as §4
[12] = target: T1, Disintegrin and metalloproteinase domain-containing protein 10 (Homo sapiens) (UniProt O14672); test: Activation of human recombinant ADAM10 assessed as increase in enzyme activity at 0.25 to 4 uM pre-incubated for 20 mins before fluorogenic alpha-secretase substrate addition and measured 1 hr post substrate addition by monochromator-based multimode microplate reader based method
T1 sequence (whole entry): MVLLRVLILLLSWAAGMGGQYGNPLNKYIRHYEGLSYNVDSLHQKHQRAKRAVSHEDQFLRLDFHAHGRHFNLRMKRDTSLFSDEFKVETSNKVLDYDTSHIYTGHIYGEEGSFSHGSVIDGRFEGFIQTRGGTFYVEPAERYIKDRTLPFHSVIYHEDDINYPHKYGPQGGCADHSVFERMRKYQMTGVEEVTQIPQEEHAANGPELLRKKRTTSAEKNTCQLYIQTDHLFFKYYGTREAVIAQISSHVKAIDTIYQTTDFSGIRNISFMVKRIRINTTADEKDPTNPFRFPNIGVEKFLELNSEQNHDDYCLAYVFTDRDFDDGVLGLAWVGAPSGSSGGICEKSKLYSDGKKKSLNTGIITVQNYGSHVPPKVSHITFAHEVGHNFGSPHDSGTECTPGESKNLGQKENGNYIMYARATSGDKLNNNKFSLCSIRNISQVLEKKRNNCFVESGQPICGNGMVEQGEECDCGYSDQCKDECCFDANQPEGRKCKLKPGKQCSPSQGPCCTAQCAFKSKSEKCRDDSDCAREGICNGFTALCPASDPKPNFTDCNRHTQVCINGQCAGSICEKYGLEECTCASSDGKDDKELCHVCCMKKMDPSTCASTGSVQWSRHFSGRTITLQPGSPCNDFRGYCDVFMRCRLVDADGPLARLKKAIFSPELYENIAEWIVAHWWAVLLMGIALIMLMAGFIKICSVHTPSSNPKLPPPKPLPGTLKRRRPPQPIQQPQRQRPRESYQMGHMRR
Procedure, shortened: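 Recombinant human ADAM10 (50 ng total protein per sample) preincubated 20 min with 0, 0.25, 0.5, 1, 2, 4 μM compound. Then 2× reaction buffer added (50 μM Tris, 4 μM ZnCl2, 0.01% Brij-35, pH 9.0) with 20 μM fluorogenic α-secretase substrate. Incubated 1 h at 37 °C in the dark; fluorescence read at ex 340/em 490 nm.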

[13] = system: HeLa; test: Binding affinity to ADAM10 5'-UTR mutant RNA QGRS (unknown origin) transfected in human HeLa cells assessed as increase in luciferase mRNA expression at 0.5 to 2.5 uM after 24 hrs by RT-PCR method; assay type: cell-based
[14] = system: HEK-APP; test: Binding affinity to ADAM10 A10-RNA QGRS (unknown origin) transfected in HEK-APP cells assessed as increase in ADAM10 protein expression at 1 uM after 48 hrs by Western blotting method; assay type: cell-based; procedure, shortened: as §4
[15] = system: HeLa; test: Binding affinity to ADAM10 A10-RNA QGRS (unknown origin) transfected in human HeLa cells assessed as increase in ADAM10 translation efficiency at 1 uM after 24 hrs by Renilla/firefly dual luciferase reporter assay; assay type: cell-based; procedure, shortened: as §1

Activity [3]: Active
Drug uptake [7]: Active
Kd [9]: 700 mM
Activity [10]: Active
Activity [12]: Active
SMILES: CCn1c2ccccc2c2cc(/C=C/c3cc(N4CCN(C)CC4)c4ccccc4[n+]3C)ccc21.[I-]
Activity [1]: 138%
Activity [2]: Dose-dependent effect
Activity [4]: 9.7%
Activity [5]: inactive
Activity [6]: 22.5%
IC50 at 48 h [8]: 0.0107 mM
fold change (FC) [11]: 3.3
Activity [13]: inactive
Activity [14]: 76.8%
Activity [15]: 46.9%
